Only some compounds are listed: those with a hit (about 2.5% of all), similar ones and a draw of the others.
UCH37 DUB inh – human UCH37 deubiquitinating enzyme inhibition. Q9Y5K5. purified proteasome/UCH37, Ub-AMC cleavage fluorescence. inhibition, % (concentration not given with the values). 330,000 compounds, 0.33% hits;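 active = mean inhibition over replicate wells above about 20%, limit read from the data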
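Schedule: 30 min plus 25 min, room temperature / Material: human UCH37 within purified proteasomes / Technique: AMC fluorescence intensity at 355/460 nm / Buffer or medium: pH 7.4 Tris-HCl (50 mM) with ovalbumin, ATP-MgCl2, DTT / Controls: wells without proteasome as full block, compound-free enzyme plus substrate as uninhibited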
T cell modulator – modulates CD8 T cell binding to vesicles | response (vesicle binding), % at 7 µM | 2C CD8+ T cell-vesicle binding, flow cytometry; active compounds read low | 330,000 compounds, 0.068% hits;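 active = response, share of CD8 T cells binding vesicles, and their 90th percentile fluorescence all below set limits, cut at about 80% in these data, passing the limit was not always enough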;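 also: values below 100% mean blocked vesicle binding to the CD8+ T cells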
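incubation = binding step 1.5 h, 37 °C, antibody labelling 20 min, ice | test system = 2C mouse CD8+ T cells | read-out basis = percent CD8+ FL2 mean versus row control | controls = Peptide-free naked vesicles (low) and QL9 vesicles with 0.7% DMSO vehicle (high) | detection = flow cytometry of vesicle-bound cells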
MEKK2 WT-MEK5 – raises or lowers MEK5 binding to wildtype human MEKK2 PB1 domain. 290,000 compounds, 1.1% hits. AID 1531. Q9Y2U5. binding response (% of control), % at 10 µM. bead flow cytometry, Alexa488-MEK5 binding to MEKK2 WT; actives lie on both sides; in the data active = binding response below about 67% or above about 130%
MEKK3 PB1 HTS – MEKK3-MEK5 PB1 interaction, increase or decrease | Q99759 | bead-based flow cytometry, Alexa488-MEK5 binding to MEKK3; actives lie on both sides; 0 = blocked by unlabeled MEK5, 100 = vehicle | binding response (% of control), % at 10 µM | 290,000 compounds, 1.4% hits | AID 1529;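 active = binding response more than 3 SD above or below the average of its plate-row segment, actives on both sides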;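 also: Alexa488 bead fluorescence after subtracting the streptavidin-only scavenger bead signal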
Rce1 inh – inhibitors of yeast Ras-converting enzyme | Q03530 | yeast membranes, quenched prenylated peptide cleavage fluorescence | calls only | 290,000 compounds, 0.27% hits | AID 2563;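 active = fall in fluorescence gain of 50% or more versus controls, with final raw signal at or below 3038400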
Target sequence (Q03530 whole entry, looked up): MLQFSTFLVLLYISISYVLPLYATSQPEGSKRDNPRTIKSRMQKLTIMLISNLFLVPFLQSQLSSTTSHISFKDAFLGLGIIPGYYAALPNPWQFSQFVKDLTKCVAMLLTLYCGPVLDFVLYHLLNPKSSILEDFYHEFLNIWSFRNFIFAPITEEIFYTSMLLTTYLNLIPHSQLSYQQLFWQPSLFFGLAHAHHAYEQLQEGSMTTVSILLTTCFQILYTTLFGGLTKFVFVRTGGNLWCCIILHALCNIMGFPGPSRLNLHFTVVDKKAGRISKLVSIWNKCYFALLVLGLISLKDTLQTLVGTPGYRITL
MEKK2mut PB1 HTS – signal of MEK5 binding to mutant human MEKK2 PB1 domain; bead flow cytometry, Alexa488-MEK5 binding to MEKK2 mutant; percent response, % at 10 µM; 290,000 compounds, 0.35% hits; in the data active = percent response above about 24%, passing the limit was not always enough
Each line names hits and unclear results; the compound was inactive in the other large screens; [ ] = another dose, or the depositor's remark.

O=[N+]([O-])c1ccc2c(c1)N([O-])C1(CCCCC1)[N+]2=O	UCH37 DUB inh 51.5 (no result: T cell modulator, Rce1 inh)
COC(=O)Cn1c2ccc(Cl)cc2c2nc(C)sc21	none
Cc1ccc(OCC(O)CN2C(=O)NC(C)(C)C2=O)cc1C (stereo not drawn)	none
CCCn1nc(C(=O)Nc2nnc(CC)s2)c2ccccc2c1=O	MEKK2 WT-MEK5 -5.0
Cc1cccc(C2c3[nH]c4ccccc4c3CCN2C(=O)c2noc3c2CCCC3)n1 (stereo not drawn)	none
Cn1nc(C(F)(F)F)cc1C(=O)Nc1ccc(Cl)cc1	none
O=C(Nc1cccc(-c2cn3ccccc3n2)c1)C1CC1	Rce1 inh active
CCOc1cc(C=NNC(=O)C2CC2)ccc1OC(C)C	none (no result: T cell modulator, MEKK2 WT-MEK5, MEKK3 PB1 HTS, Rce1 inh, MEKK2mut PB1 HTS)
O=C(NN=Cc1ccc2c(c1)OCO2)c1ccccn1	none (no result: T cell modulator, MEKK2 WT-MEK5, MEKK3 PB1 HTS, Rce1 inh, MEKK2mut PB1 HTS)
O=[N+]([O-])c1cc(-c2ccc(C(=S)N3CCOCC3)o2)ccc1Cl	UCH37 DUB inh 20.6
COc1ccc(C=NNC(=O)/C(=C/c2ccccc2)CCO)cc1	none (no result: T cell modulator, MEKK2 WT-MEK5, MEKK3 PB1 HTS, Rce1 inh, MEKK2mut PB1 HTS)
CCC1C(=NO)CC(c2ccco2)NC1c1ccco1 (stereo not drawn)	none (no result: T cell modulator, MEKK2 WT-MEK5, MEKK3 PB1 HTS, Rce1 inh, MEKK2mut PB1 HTS)
CC1CCN(C(=O)c2cc3nc(-c4ccccc4)cc(-c4ccccc4)n3n2)CC1	Rce1 inh active
O=C(CCNS(=O)(=O)c1ccc2[nH]c(=O)oc2c1)NCc1ccccc1	Rce1 inh active
C/C=C/C=[N+](\[O-])C(C)C(=NO)c1ccc(F)cc1 (stereo not drawn)	none (no result: T cell modulator, MEKK2 WT-MEK5, MEKK3 PB1 HTS, Rce1 inh, MEKK2mut PB1 HTS)
FC(F)(F)c1ccc2c(c1)nc1n2CCCC1	none
O=C(Oc1ccc(-c2nnco2)cc1)N1CCCCC1	T cell modulator 75.6
CCC(C)Sc1cc(-c2nc3ccccn3c2NC2CCCCC2)ccc1OC (stereo not drawn)	Rce1 inh active (no result: MEKK2 WT-MEK5, MEKK3 PB1 HTS, MEKK2mut PB1 HTS)
CCCc1cc(=O)[nH]c(N=C(NC(=O)C(C)N2C(=O)c3ccccc3C2=O)Nc2ccccc2)n1 (stereo not drawn)	none (no result: T cell modulator, MEKK2 WT-MEK5, MEKK3 PB1 HTS, Rce1 inh, MEKK2mut PB1 HTS)
CC1=C(C(=O)OCc2ccccc2)C(c2ccc(-c3ccccc3)cc2)NC(=O)N1CCCC(=O)O (stereo not drawn)	Rce1 inh active (no result: T cell modulator)
CC(=O)Nc1ccc(NC(=O)C(C)Sc2nnc(-c3ccc4c(c3)OCO4)o2)cc1 (stereo not drawn)	none (no result: MEKK2 WT-MEK5, MEKK3 PB1 HTS, Rce1 inh, MEKK2mut PB1 HTS)
O=C(COC(=O)Cc1ccc(Cl)cc1)NCc1ccc2c(c1)OCO2	none (no result: T cell modulator, MEKK2 WT-MEK5, MEKK3 PB1 HTS, Rce1 inh, MEKK2mut PB1 HTS)
O=C(CCNS(=O)(=O)c1ccc2[nH]c(=O)oc2c1)NCc1ccc(F)cc1	none
O=C(CCCN1C(=O)c2cccc3cccc(c23)C1=O)N1CCN(c2ccccn2)CC1	MEKK3 PB1 HTS 129.0
O=C(Nc1sc2c(c1C(=O)c1ccc(Cl)cc1)CCCC2)c1cccnc1	Rce1 inh active
O=C(O)c1ccc(Nc2nc3ccc(Cl)cc3[nH]2)cc1	Rce1 inh active
O=C(O)c1ccc(NN=C2CCCc3ccccc32)cc1	UCH37 DUB inh 22.2 (no result: T cell modulator, MEKK2 WT-MEK5, MEKK3 PB1 HTS, Rce1 inh, MEKK2mut PB1 HTS)
O=C(COC(=O)c1ccc2c(c1)C(=O)N(c1cccc3ncccc13)C2=O)c1ccc(Cl)cc1	MEKK3 PB1 HTS 70.0[inhibitor]
CCOc1ccccc1CNC(=O)c1cc2occc2n1C	Rce1 inh active
COC(=O)Cn1c(CCC(=O)O)ccc1-c1ccccc1	Rce1 inh active
COc1ccc(-c2c(C)oc3c(CN4CCN(C)CC4)c(O)ccc3c2=O)cc1	Rce1 inh active
CC(CC(C)(C)C1CCCCC1)=NNC(N)=S	none (no result: T cell modulator, MEKK2 WT-MEK5, MEKK3 PB1 HTS, Rce1 inh, MEKK2mut PB1 HTS)
CCOC(=O)C1=C(C)N=c2sc(=Cc3ccc(C(=O)O)cc3)c(=O)n2C1c1ccc(F)cc1 (stereo not drawn)	none (no result: T cell modulator, MEKK2 WT-MEK5, MEKK3 PB1 HTS, Rce1 inh, MEKK2mut PB1 HTS)
COc1cccc(-c2ccc(-c3noc(-c4ccccc4F)n3)c(OC)n2)c1	Rce1 inh active
O=[N+]([O-])c1cccc(-c2ccc(C(=S)N3CCOCC3)o2)c1	none
O=S(=O)(NCC1COc2ccccc2O1)c1ccc2ccccc2c1 (stereo not drawn)	none
CC(C)c1cccc(OCC(=O)Nc2ccc(S(=O)(=O)Nc3ccccn3)cc2)c1	Rce1 inh active
COc1cccc(CCN2CCC(CNS(=O)(=O)c3cc(-c4cc(C)no4)ccc3OC)CC2)c1	none
Cc1cccc(OCC(=O)NN=Cc2ccc3c(c2)OCO3)c1	none (no result: T cell modulator, MEKK2 WT-MEK5, MEKK3 PB1 HTS, Rce1 inh, MEKK2mut PB1 HTS)
O=C(NN=Cc1nn(-c2ccccc2)cc1-c1ccc(Cl)cc1)c1ccncc1	none (no result: T cell modulator, MEKK2 WT-MEK5, MEKK3 PB1 HTS, Rce1 inh, MEKK2mut PB1 HTS)
CC1CN(c2ncc(C=NNC(=O)c3ccccc3O)s2)CC(C)O1 (stereo not drawn)	none (no result: T cell modulator, MEKK2 WT-MEK5, MEKK3 PB1 HTS, Rce1 inh, MEKK2mut PB1 HTS)
O=C(NN=C/C(Cl)=C\c1ccccc1)c1cccs1	none (no result: T cell modulator, MEKK2 WT-MEK5, MEKK3 PB1 HTS, Rce1 inh, MEKK2mut PB1 HTS)

Bioassay records deposited in PubChem BioAssay by several laboratories.
